# Measured values: ChEMBL document CHEMBL2163203, “Conformationally-locked N-glycosides with selective β-glucosidase inhibitory activity: identification of a new non-iminosugar-type pharmacological chaperone for Gaucher disease” (J Med Chem, 2012)
# pKi: −log10 of the molar value. The source made the active and inactive calls. No cut-off for these calls is given here.
# How the values were obtained:
# Prunus dulcis = experiment: Inhibition of almond beta-glucosidase at 2 mM after 10 to 30 mins by spectrophotometric analysis
# How it was run: (§1)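 Enzyme added to substrate with or without inhibitor in phosphate buffer (phosphate–citrate for α-/β-mannosidase and amyloglucosidase) at each enzyme's optimal pH; 10–30 min at 37 °C (55 °C amyloglucosidase), aiming at 10–20% conversion. Stopped with 1 M Na₂CO₃, A405; trehalase stopped by heating, GLC-Trinder added, A492. Ki from Lineweaver–Burk and double-reciprocal analysis, substrate near Km.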
# Saccharomyces cerevisiae [1] = experiment: Inhibition of yeast alpha-glucosidase using at 2 mM after 10 to 30 mins by spectrophotometric analysis; how it was run: as §1
# Canavalia ensiformis = experiment: Inhibition of jack bean alpha-mannosidase at 2 mM after 10 to 30 mins by spectrophotometric analysis; how it was run: as §1
# Helix pomatia = experiment: Inhibition of Helix pomatia beta-mannosidase at 2 mM after 10 to 30 mins by spectrophotometric analysis; how it was run: as §1
# [2] = target: T1, Uncharacterized protein (Sus scrofa) (UniProt I3LIR5); experiment: Inhibition of pig trehalase isolated from kidney using alpha,alpha'-trehalose as substrate at 2 mM after 10 to 30 mins by spectrophotometric analysis; how it was run: as §1
# T1 sequence (whole entry): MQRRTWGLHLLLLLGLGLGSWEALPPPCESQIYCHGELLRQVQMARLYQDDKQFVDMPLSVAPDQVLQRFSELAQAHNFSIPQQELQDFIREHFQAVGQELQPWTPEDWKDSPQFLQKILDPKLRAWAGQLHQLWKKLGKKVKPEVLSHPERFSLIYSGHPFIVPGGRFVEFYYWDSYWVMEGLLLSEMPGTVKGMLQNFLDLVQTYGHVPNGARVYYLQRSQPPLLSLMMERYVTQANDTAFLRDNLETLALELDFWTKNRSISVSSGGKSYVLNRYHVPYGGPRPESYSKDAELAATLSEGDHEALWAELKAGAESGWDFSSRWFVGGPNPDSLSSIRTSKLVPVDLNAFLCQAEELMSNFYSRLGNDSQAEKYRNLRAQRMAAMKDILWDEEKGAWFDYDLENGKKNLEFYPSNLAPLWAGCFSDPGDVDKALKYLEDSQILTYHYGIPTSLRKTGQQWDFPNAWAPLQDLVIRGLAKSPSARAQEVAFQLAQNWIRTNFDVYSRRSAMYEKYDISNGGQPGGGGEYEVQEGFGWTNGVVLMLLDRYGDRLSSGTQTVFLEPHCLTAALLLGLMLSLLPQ
# Aspergillus niger = experiment: Inhibition of Aspergillus niger amyloglucosidase at 2 mM after 10 to 30 mins by spectrophotometric analysis; how it was run: as §1
# Penicillium decumbens = experiment: Inhibition of Penicillium decumbens naringinase at 2 mM after 10 to 30 mins by spectrophotometric analysis; how it was run: as §1
# [3] = target: Alpha-galactosidase (Coffea arabica) (UniProt Q42656); experiment: Inhibition of green coffee alpha galactosidase at 2 mM after 10 to 30 mins by spectrophotometric analysis; how it was run: as §1
# Sequence of Alpha-galactosidase (Coffea arabica) (Q42656 16-378 limits assumed): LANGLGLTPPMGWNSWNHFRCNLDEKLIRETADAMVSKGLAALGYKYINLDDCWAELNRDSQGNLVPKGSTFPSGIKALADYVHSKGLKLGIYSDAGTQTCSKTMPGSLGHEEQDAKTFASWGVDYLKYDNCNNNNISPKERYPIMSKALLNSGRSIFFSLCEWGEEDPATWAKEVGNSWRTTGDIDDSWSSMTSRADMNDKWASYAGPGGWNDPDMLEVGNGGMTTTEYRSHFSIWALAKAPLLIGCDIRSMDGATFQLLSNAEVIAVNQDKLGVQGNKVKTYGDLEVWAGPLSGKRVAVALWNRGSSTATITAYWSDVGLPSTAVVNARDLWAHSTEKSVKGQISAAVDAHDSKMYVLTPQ
# [4] = target: Beta-galactosidase (Escherichia coli) (UniProt Q8VNN2); experiment: Inhibition of Escherichia coli beta galactosidase at 2 mM after 10 to 30 mins by spectrophotometric analysis; how it was run: as §1
# Sequence of Beta-galactosidase (Escherichia coli) (Q8VNN2 whole entry, looked up): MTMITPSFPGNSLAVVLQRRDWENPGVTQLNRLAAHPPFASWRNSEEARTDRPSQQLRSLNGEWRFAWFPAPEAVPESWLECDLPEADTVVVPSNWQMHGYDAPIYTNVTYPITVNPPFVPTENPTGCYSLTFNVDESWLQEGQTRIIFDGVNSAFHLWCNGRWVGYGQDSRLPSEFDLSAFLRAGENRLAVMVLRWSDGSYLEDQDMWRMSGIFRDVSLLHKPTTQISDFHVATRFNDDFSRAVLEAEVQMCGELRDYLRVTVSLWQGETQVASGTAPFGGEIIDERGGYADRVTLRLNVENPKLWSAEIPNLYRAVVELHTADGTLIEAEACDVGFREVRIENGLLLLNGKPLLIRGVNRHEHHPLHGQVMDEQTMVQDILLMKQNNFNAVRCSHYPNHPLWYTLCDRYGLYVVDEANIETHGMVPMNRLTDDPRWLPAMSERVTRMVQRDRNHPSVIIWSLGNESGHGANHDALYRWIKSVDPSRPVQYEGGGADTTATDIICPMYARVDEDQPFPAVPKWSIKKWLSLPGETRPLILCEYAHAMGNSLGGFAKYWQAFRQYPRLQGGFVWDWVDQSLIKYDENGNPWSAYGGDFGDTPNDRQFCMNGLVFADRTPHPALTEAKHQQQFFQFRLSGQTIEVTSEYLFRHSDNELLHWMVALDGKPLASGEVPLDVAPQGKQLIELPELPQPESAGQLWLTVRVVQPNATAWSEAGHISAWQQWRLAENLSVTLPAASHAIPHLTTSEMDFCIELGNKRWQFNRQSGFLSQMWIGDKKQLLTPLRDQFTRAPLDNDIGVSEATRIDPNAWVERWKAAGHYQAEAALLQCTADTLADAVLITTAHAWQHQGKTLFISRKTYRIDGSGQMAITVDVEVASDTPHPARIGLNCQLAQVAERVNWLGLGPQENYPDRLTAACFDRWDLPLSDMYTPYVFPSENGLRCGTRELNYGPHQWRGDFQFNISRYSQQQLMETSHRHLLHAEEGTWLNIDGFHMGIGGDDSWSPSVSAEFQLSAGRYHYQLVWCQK
# Saccharomyces cerevisiae [5] = experiment: Inhibition of yeast isomaltase at 2 mM after 10 to 30 mins by spectrophotometric analysis; how it was run: as §1
# [6] = target: T2, Lysosomal acid glucosylceramidase (Homo sapiens) (UniProt P04062); experiment: Inhibition of human beta-glucocerebrosidase at 100 uM relative to control; settings: values are per cent of control
# T2 sequence (whole entry): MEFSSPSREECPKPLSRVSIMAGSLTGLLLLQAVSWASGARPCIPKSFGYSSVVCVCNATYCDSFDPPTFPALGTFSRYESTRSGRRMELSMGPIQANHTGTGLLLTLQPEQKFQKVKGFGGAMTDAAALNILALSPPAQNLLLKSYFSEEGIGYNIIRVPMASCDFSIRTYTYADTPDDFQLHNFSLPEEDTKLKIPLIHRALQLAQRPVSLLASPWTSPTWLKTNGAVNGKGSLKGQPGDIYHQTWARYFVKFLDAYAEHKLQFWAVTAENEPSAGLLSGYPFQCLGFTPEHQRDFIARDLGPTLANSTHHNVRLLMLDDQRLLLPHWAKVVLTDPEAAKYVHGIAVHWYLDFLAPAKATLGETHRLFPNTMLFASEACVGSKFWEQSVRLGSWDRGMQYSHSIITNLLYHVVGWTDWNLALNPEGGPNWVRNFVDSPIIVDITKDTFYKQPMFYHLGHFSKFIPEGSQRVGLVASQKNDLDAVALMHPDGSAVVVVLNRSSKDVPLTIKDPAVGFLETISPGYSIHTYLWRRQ
# [7] = Competitive inhibition of bovine beta-glucosidase isolated from liver after 10 to 30 mins by Lineweaver-Burk plot analysis; set-up: species or system Bos taurus; how it was run: as §1
SMILES,inhibition (Prunus dulcis),inhibition (Saccharomyces cerevisiae [1]),inhibition (Canavalia ensiformis),inhibition (Helix pomatia),inhibition [2],inhibition (Aspergillus niger),inhibition (Penicillium decumbens),inhibition [3],inhibition [4],inhibition (Saccharomyces cerevisiae [5]),residual activity [6],pKi [7]
CCCCCCCSC1=N[C@H]2O[C@H](CO)[C@@H](O)[C@H](O)[C@H]2O1,inactive,inactive,inactive,inactive,inactive,inactive,inactive,inactive,inactive,inactive,91%,3.51
O=C(NCCCCCCSC1=N[C@H]2O[C@H](CO)[C@@H](O)[C@H](O)[C@H]2O1)C12CC3CC(CC(C3)C1)C2,inactive,inactive,inactive,inactive,inactive,inactive,inactive,inactive,inactive,inactive,91%,3.64
CCCCCCCCSC1=N[C@H]2O[C@H](CO)[C@@H](O)[C@H](O)[C@H]2O1,inactive,inactive,inactive,inactive,inactive,inactive,inactive,inactive,inactive,inactive,91%,3.55
CCCCSC1=N[C@H]2O[C@H](CO)[C@@H](O)[C@H](O)[C@H]2O1,inactive,inactive,inactive,inactive,inactive,inactive,inactive,inactive,inactive,inactive,92%,3.24

# Compounds with a higher pKi [7], results first:
inhibition (Prunus dulcis),inhibition (Saccharomyces cerevisiae [1]),inhibition (Canavalia ensiformis),inhibition (Helix pomatia),inhibition [2],inhibition (Aspergillus niger),inhibition (Penicillium decumbens),inhibition [3],inhibition [4],inhibition (Saccharomyces cerevisiae [5]),residual activity [6],pKi [7],SMILES
inactive,inactive,inactive,inactive,inactive,inactive,inactive,inactive,inactive,inactive,87%,4.14,CCCCCCCCCCCCSC1=N[C@H]2O[C@H](CO)[C@@H](O)[C@H](O)[C@H]2O1
inactive,inactive,inactive,inactive,inactive,inactive,inactive,inactive,inactive,inactive,88%,3.68,OC[C@H]1O[C@@H]2N=C(SCc3ccccc3)O[C@@H]2[C@@H](O)[C@@H]1O
inactive,inactive,inactive,inactive,inactive,inactive,inactive,inactive,inactive,inactive,86%,4.28,CCCCCCCCCCCCCCCCSC1=N[C@H]2O[C@H](CO)[C@@H](O)[C@H](O)[C@H]2O1
inactive,inactive,inactive,inactive,inactive,inactive,inactive,inactive,inactive,inactive,97%,3.66,C=CCSC1=N[C@H]2O[C@H](CO)[C@@H](O)[C@H](O)[C@H]2O1
